Measurements published in ChEMBL document CHEMBL2010640, “Perturbing pro-survival proteins using quinoxaline derivatives: a structure-activity relationship study” (Bioorg Med Chem, 2012).
Active and inactive are the calls of the source. The calls are words filed in the database; no cut-off is given here.

Assays:
HeLa [1] = experiment: Induction of apoptosis in human HeLa cells overexpressing Bad3SA at 10 uM after 12 hrs by Hoechst staining; assay type: functional, cell-based
Outline: (§1)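 Doxycycline-inducible HeLa lines (Dox-GFP, Dox-Noxa, Dox-Bad3SA) induced with doxycycline (1 μg/mL) for 3 h, then treated for a further 12 h; ABT-737 tested at 1 μM, other compound at 10 μM, DMSO vehicle. Cells fixed and Hoechst-stained; condensed nuclei counted to give percent cell death.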

HeLa [2] = experiment: Induction of apoptosis in human HeLa cells assessed as caspase activation at 1 to 10 uM by Hoechst staining; assay type: functional, cell-based
Outline: (§2)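 HeLa cells, 2000 cells/well, treated 6 h (ABT-737 1 μM; other compounds 10 μM, alone or combined); Caspase-Glo 3/7 reagent added, luminescence read after 1 h, RLU normalized to alamarBlue fluorescence. Separately, cell death across doses of the combination scored by Hoechst staining.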

[3] = target: Induced myeloid leukemia cell differentiation protein Mcl-1 (Homo sapiens) (UniProt Q07820); experiment: Induction of Mcl-1-mediated apoptosis in doxycyclin-stimulated human HeLa cells expressing GFP at 10 uM after 12 hrs by Hoechst staining; assay type: cell-based; outline: as §1
Sequence of Induced myeloid leukemia cell differentiation protein Mcl-1 (Homo sapiens) (Q07820 whole entry): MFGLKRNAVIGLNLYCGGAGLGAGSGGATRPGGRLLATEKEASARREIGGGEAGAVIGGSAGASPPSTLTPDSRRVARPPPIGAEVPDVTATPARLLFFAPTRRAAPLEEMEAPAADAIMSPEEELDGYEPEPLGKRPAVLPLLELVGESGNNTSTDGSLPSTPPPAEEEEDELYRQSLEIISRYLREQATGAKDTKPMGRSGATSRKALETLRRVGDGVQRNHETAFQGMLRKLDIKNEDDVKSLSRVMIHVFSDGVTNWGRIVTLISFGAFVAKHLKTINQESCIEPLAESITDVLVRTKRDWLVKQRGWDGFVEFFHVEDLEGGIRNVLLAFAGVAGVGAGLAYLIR

[4] = target: Bcl-2-like protein 1 (Homo sapiens) (UniProt Q07817); experiment: Induction of Bcl-xL-mediated apoptosis in doxycyclin-stimulated human HeLa cells overexpressing Noxa at 10 uM after 12 hrs by Hoechst staining; assay type: cell-based; outline: as §1
Sequence of Bcl-2-like protein 1 (Homo sapiens) (Q07817 whole entry): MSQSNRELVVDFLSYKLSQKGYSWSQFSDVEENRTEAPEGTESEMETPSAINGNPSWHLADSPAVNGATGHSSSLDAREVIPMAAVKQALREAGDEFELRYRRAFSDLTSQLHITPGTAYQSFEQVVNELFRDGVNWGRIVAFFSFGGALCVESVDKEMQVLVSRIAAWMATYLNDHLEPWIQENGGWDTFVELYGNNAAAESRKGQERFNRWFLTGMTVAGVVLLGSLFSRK

HeLa [5] = experiment: Induction of apoptosis in human HeLa cells assessed as decrease in XIAP expression at 10 uM by Western blot analysis; assay type: functional, cell-based
Outline: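 HeLa cells treated 24 h, media and trypsinized cells pooled, lysed in RIPA buffer (pH 8.0); SDS-PAGE and Western blot for XIAP, α-tubulin as loading control.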

[6] = target: Induced myeloid leukemia cell differentiation protein Mcl-1 (Homo sapiens) (UniProt Q07820); experiment: Induction of Mcl-1-mediated apoptosis in doxycyclin-stimulated human HeLa cells overexpressing Bad3SA at 10 uM after 12 hrs by Hoechst staining; assay type: cell-based; outline: as §1
HeLa [7] = experiment: Induction of apoptosis in human HeLa cells expressing Bcl-xL assessed as decrease in Mcl-1 level at 1 to 10 uM by Western blot analysis; assay type: functional, cell-based; conditions: TDE = time-dependent effect
Outline: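 HeLa cells exposed to 1, 5 or 10 μM for 12 h (dose response), and Bcl-xL-overexpressing HeLa cells exposed to 10 μM for 3, 6 or 12 h (time course); lysates resolved by SDS-PAGE and blotted for Mcl-1, Bcl-xL and Bcl-2, actin as loading control, DMSO vehicle.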

HeLa [8] = experiment: Induction of apoptosis in human HeLa cells assessed as decrease in Mcl-1 level after 12 hrs by Western blot analysis
HeLa [9] = experiment: Induction of apoptosis in human HeLa cells assessed as caspase activation at 1 uM by Hoechst staining; assay type: functional, cell-based; outline: as §2
[10] = target: Induced myeloid leukemia cell differentiation protein Mcl-1 (Homo sapiens) (UniProt Q07820); experiment: Inhibition of Mcl-1 in human HeLa cells overexpressing Bad3SA assessed as increase in caspase3/7 activity at 50 uM after 6 hrs by luminescence analysis; assay type: cell-based
Outline: (§3)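 Dox-Bad3SA HeLa cells (Bad3SA expressed under doxycycline control) exposed to compound for 6 h, with doxycycline or without it. Caspase 3/7 activity read as Caspase-Glo luminescence 1 h after adding reagent. Raw luminescence was normalized to alamarBlue fluorescence to correct for cell number.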

[11] = target: Induced myeloid leukemia cell differentiation protein Mcl-1 (Homo sapiens) (UniProt Q07820); experiment: Inhibition of Mcl-1 in doxycyclin-stimulated human HeLa cells overexpressing Bad3SA assessed as increase in caspase3/7 activity at 50 uM after 6 hrs by luminescence analysis; assay type: cell-based; outline: as §3

Cc1nc2ccc(NC(=O)Nc3ccc(Br)cc3)cc2nc1C
Activity (HeLa [1]): inactive | Activity (HeLa [2]): inactive

O=C(Nc1ccc(Br)cc1)Nc1ccc2nc(-c3ccco3)c(-c3ccco3)nc2c1
Activity [3]: inactive | Activity [4]: inactive | Activity (HeLa [1]): Active | Activity (HeLa [5]): Active | Activity [6]: Active | Activity (HeLa [7]): tde | Activity (HeLa [2]): inactive | Activity (HeLa [8]): Dose-dependent effect

O=C(Nc1ccc2nc(-c3ccco3)c(-c3ccco3)nc2c1)Nc1ccccc1Br
Activity (HeLa [1]): inactive

O=C(Nc1ccc(Br)cc1)Nc1ccc2nc(-c3cccs3)c(-c3cccs3)nc2c1
Activity (HeLa [1]): inactive

O=C(Nc1cccc(Br)c1)Nc1ccc2nc(-c3ccco3)c(-c3ccco3)nc2c1
Activity (HeLa [1]): Active

O=C(Nc1ccc(Br)cc1)Nc1ccc2nc(-c3ccccn3)c(-c3ccccn3)nc2c1
Activity (HeLa [1]): inactive

CN(C)CC[C@H](CSc1ccccc1)Nc1ccc(S(=O)(=O)NC(=O)c2ccc(N3CCN(Cc4ccccc4-c4ccc(Cl)cc4)CC3)cc2)cc1[N+](=O)[O-]
Activity (HeLa [9]): inactive

O=C(Nc1ccc(Br)cc1)Nc1ccc2nc(-c3ccccc3)c(-c3ccccc3)nc2c1
Activity (HeLa [1]): Active

O=C(Nc1ccccc1)Nc1ccc2nccnc2c1
Activity (HeLa [1]): inactive

CC[C@@]1(O)C(=O)OCc2c1cc1n(c2=O)Cc2cc3ccccc3nc2-1
inhibition [10]: inactive | inhibition [11]: Active
